Hits are enriched below; roughly 1.9% of the tested compounds scored in any of these assays.
TLR9-MyD88 inh: inhibitors of human TLR9-MyD88 binding. Q9NR96+Q99836. CHO BLA complementation TLR9-MyD88, CCF4 FRET ratio. inhibition, % at 4.98 µM. 340,000 compounds, 0.21% hits. AID 504734;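 active = inhibition above the mean over all tested compounds plus 3 SD, cut at about 21% in these data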
TLR4 MyD88 comp: TLR4-MyD88 interaction inhibition in cells; 200,000 compounds, 0.18% hits; O00206+Q99836; HeLa CL3-4 TLR4/MyD88 BLA complementation, FRET ratio; inhibition, % at 8.4 µM; in the data active = inhibition above about 25%
MC4R barr agon: human MC4R agonism via beta-arrestin; activation, % at 8.9 µM; U2OS MC4R beta-arrestin complementation, luminescence; percent of melanotan II response, DMSO zero; P32245; 360,000 compounds, 0.98% hits;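 active = activation above a per-plate cutoff, the mean activation of sample wells on that plate plus 3 SD, cut at about 8% in these data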
Target sequence (P32245 whole entry, looked up): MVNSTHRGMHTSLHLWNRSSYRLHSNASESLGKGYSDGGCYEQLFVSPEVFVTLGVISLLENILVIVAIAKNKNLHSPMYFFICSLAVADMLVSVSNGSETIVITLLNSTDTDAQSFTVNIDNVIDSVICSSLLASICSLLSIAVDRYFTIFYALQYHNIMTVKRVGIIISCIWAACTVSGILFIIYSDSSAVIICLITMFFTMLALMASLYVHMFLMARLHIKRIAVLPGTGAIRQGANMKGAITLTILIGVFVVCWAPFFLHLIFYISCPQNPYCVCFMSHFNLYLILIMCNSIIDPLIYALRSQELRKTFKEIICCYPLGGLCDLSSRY
MC4R antagonist: antagonists of human melanocortin 4 receptor (MC4R); P32245; MC4R-expressing cells, MTII-stimulated cAMP, LANCE TR-FRET; inhibition, % at 6.5 µM; 360,000 compounds, 0.48% hits; AID 540295;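 active = inhibition above its plate's cutoff, the mean of tested wells on that plate plus 3 SD, cut at about 29% in these data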
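Material: U2OS-MC4R stable cell line | Reagent: Melanotan II challenge after compound preincubation | Doses: One concentration, 6.5 µM nominal | Incubation: 30-min compound preincubation, 1-h Melanotan II challenge, 1-h detection, room temperature | Signal: TR-FRET cAMP assay | Replicates: One well per compound, no replicates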
NOD2 RIPK2 PPI: NOD2-RIPK2 protein interaction inhibition; O43353; CHO BLA complementation NOD2-RIPK2, CCF4 ratio; inhibition, % at 4.98 µM; 360,000 compounds, 0.38% hits; in the data active = inhibition above about 21%
NTR1 ag: NTR1 (human) agonism; AID 493036; activation, % at 20 µM; P30989; NTR1-U2OS beta-arrestin-GFP spot imaging, agonist mode; 330,000 compounds, 0.17% hits;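 active = activation at or above 40% of the spot to cytoplasm intensity ratio, with at least 20 cells analyzed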
Target sequence (P30989 whole entry, looked up): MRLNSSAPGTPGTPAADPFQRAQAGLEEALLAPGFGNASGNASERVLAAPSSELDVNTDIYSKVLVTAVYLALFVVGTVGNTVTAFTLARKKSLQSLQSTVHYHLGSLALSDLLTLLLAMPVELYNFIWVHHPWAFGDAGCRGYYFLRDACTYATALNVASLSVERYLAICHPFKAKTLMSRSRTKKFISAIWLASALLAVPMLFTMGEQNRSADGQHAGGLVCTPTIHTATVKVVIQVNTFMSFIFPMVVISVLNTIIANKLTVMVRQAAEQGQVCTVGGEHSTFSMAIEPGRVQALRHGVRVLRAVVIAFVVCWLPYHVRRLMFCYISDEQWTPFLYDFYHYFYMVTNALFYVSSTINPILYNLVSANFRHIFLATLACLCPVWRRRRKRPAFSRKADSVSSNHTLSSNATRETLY
TLR4-MyD88 conf: TLR4-MyD88 interaction inhibition confirmed. shares compounds with TLR4 MyD88 comp. HeLa CL3-4 BLA complementation, CCF4 FRET ratio. inhibition, % at 8.4 µM. 350 compounds, 50% hits. AID 941;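 active = mean inhibition across three repeat runs above about 25% carried over from the earlier screen, limit read from the data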
BLA inhibitor ct: beta-lactamase inhibition flagged in TLR4-MyD88 counter-screen; shares compounds with TLR4 MyD88 comp; HeLa BLA reporter, CCF4 FRET ratio; inhibition, % at 8.4 µM; 350 compounds, 63% hits; AID 1237;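 active = mean inhibition over three repeats above about 26% taken from the earlier screen, limit read from the data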;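 also: HeLa cells stably expressing beta-lactamase reporter as counterscreen for TLR4-MyD88 inhibitors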
NTR1 ag confirm: confirmation of agonists of human NTR1 | shares compounds with NTR1 ag | NTR1-U2OS beta-arrestin-GFP translocation imaging | activation, % at 20 µM | 480 compounds, 38% hits;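 active = mean activation at 20 µM of at least 40%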
TLR9-MyD88 conf: TLR9-MyD88 interaction inhibition, confirmation; shares compounds with TLR9-MyD88 inh; inhibition, % at 4.98 µM; CHO TLR9/MyD88 BLA complementation, CCF4 FRET ratio; 680 compounds, 51% hits; AID 540250;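 active = mean inhibition across three repeats above about 21% taken from the earlier screen, limit read from the data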;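 also: blue over green emission ratio reports constitutive TLR9 MyD88 association via BLA complementation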
BLA nonselective: non-selective beta-lactamase inhibitors in TLR9-MyD88 counter-screen; shares compounds with TLR9-MyD88 inh; CHO-BLA cells, CCF4 FRET ratio, BLA reporter; inhibition, % at 4.98 µM; 680 compounds, 7% hits;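 active = mean inhibition above a 50% cutoff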;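 also: counterscreen of TLR9-MyD88 hits on CMV-driven BLA in CHO-K1 cells; higher means less blue over green ratio so more BLA blockade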
TLR9 CHO cytotox: CHO cell toxicity counter-screen for TLR9-MyD88 inhibitors. shares compounds with TLR9-MyD88 inh. TLR9-MyD88 CHO cells cytotoxicity, luminescence. inhibition, % at 4.98 µM. 680 compounds, 39% hits; in the data active = inhibition above about 11%
Of the large screens only hits and unclear results are named; the others gave an inactive call (follow-up assays come after a bar, where shown).

CN1CCSc2ccc(C(=O)NCc3cccc(Br)c3)cc21	none (no result: TLR4 MyD88 comp)
COc1ccc(C(=O)Nc2ccccc2-c2nnn(CC(N)=O)n2)cc1	none (no result: TLR4 MyD88 comp, NTR1 ag)
COc1ccc(OC)c(-c2c3c([nH]c(=S)c2C#N)CCCC3)c1	none
CCOc1ccccc1NC(=O)CC1(CC(=O)N2CCOCC2)CCCC1	none (no result: TLR4 MyD88 comp)
COc1cccc(CC(=O)Nc2nccs2)c1	TLR4 MyD88 comp 25.8 | TLR4-MyD88 conf inactive | BLA inhibitor ct inactive
COC(=O)Nc1sc2c(c1C(N)=O)CCCCCC2	TLR4 MyD88 comp 26.5 | TLR4-MyD88 conf inactive | BLA inhibitor ct inactive
COc1ccc(NC2=C(Cl)C(=O)N(CCc3ccccc3)C2=O)c(OC)c1	none
O=C(CN1C(=O)c2ccccc2S1(=O)=O)Nc1ccccc1C(=O)NCc1ccco1	none
COc1cc2c3nnc(-c4ccccc4)c-3cn(Cc3ccccc3F)c2cc1OC	TLR4 MyD88 comp 33.3, NTR1 ag 114.9 (no result: TLR9-MyD88 inh, MC4R barr agon, MC4R antagonist, NOD2 RIPK2 PPI) | TLR4-MyD88 conf inactive | BLA inhibitor ct 30.8 | NTR1 ag confirm 90.1
CCCn1c(=O)[nH]c(=O)c2c1nc(-c1ccccc1OC(F)F)n2CCOC	TLR4 MyD88 comp 26.5 | TLR4-MyD88 conf inactive | BLA inhibitor ct inactive
COc1cc(C(=O)NNC(=O)COc2cccc(F)c2)ccc1OCC(=O)N1CCOCC1	none (no result: TLR4 MyD88 comp)
COCCn1c(-c2ccc(-c3ccc([N+](=O)[O-])cc3Br)o2)nc2c1c(=O)[nH]c(=O)n2CC(C)C	TLR4 MyD88 comp 43.6 | TLR4-MyD88 conf 30.4 | BLA inhibitor ct 58.5
CC(C)C(=O)Nc1cccc(-c2nc3ccccc3o2)c1	TLR4 MyD88 comp 25.7 | TLR4-MyD88 conf inactive | BLA inhibitor ct inactive
Nc1cc(-c2ccccc2)nn1Cc1ccc(Cl)cc1	TLR4 MyD88 comp 28.5 | TLR4-MyD88 conf inactive | BLA inhibitor ct inactive
N#Cc1ccc(OCC(=O)N2CCN(S(=O)(=O)c3cccc(Cl)c3)CC2)cc1	none (no result: TLR4 MyD88 comp)
O=S(=O)(c1ccc(Br)cc1F)N1CCCCC1CCO (stereo not drawn)	none (no result: TLR4 MyD88 comp, NTR1 ag)
COc1cc2c(cc1OC)C(NC(=O)c1ccc(C)cc1)CC2=O (stereo not drawn)	none (no result: TLR4 MyD88 comp)
Nc1ccc2c(c1)C/C(=C/c1ccco1)C2=O	TLR9-MyD88 inh 23.6, TLR4 MyD88 comp 32.4 | TLR4-MyD88 conf 26.2 | BLA inhibitor ct 54.5 | TLR9-MyD88 conf 23.2 | BLA nonselective inactive | TLR9 CHO cytotox inactive
CCOC(=O)c1c(C)nc2c(C#N)cnn2c1C	TLR4 MyD88 comp 25.4 | TLR4-MyD88 conf inactive | BLA inhibitor ct inactive
NC(=O)c1c(NC(=O)c2c(F)cccc2F)sc2c1CCN(Cc1ccccc1)C2	none (no result: TLR4 MyD88 comp)
Cc1nn(-c2ccccc2)c2c1C(c1ccc(O)c(O)c1)N1C(=N2)C(Nc2ccccc2)=Nc2ccccc21 (stereo not drawn)	TLR4 MyD88 comp 57.0 | TLR4-MyD88 conf 52.2 | BLA inhibitor ct 89.1
CC(CNC(=O)CC[C@H]1O[C@@H](n2cnc3c(NC(=O)c4ccccc4)ncnc32)[C@H](O)[C@@H]1O)c1ccccc1 (stereo partly drawn)	none (no result: TLR9-MyD88 inh, TLR4 MyD88 comp, MC4R barr agon, MC4R antagonist, NTR1 ag)
CC(C)Oc1ccc(C(=O)/C=C2/C(=O)Nc3ccccc32)cc1	none (no result: TLR4 MyD88 comp)
CCN(CC)c1ccc2cc(NC(=O)CCC(=O)O)c(=O)oc2c1	TLR9-MyD88 inh 68.3, TLR4 MyD88 comp 58.0, NOD2 RIPK2 PPI 78.8 | TLR4-MyD88 conf 60.8 | BLA inhibitor ct 82.6 | TLR9-MyD88 conf 49.6 | BLA nonselective 56.7 | TLR9 CHO cytotox inactive
Fc1cccc(-c2nnn3c2nc(Cl)c2ccccc23)c1	TLR4 MyD88 comp 34.6 (no result: NTR1 ag) | TLR4-MyD88 conf 57.9 | BLA inhibitor ct 40.8
CC(=O)c1c(C)[nH]c(C(=O)NNC(=O)COc2cc(C)cc(C)c2)c1C	none (no result: TLR4 MyD88 comp)
CCC(CC)NC(=O)c1cccc(Oc2ccccc2)c1	none
CCCCN(C)CC(O)Cn1cc(/C=C/C(=O)c2cccs2)c2ccccc21 (stereo not drawn)	TLR9-MyD88 inh 46.5, TLR4 MyD88 comp 38.8, NOD2 RIPK2 PPI 44.1 (no result: NTR1 ag) | TLR4-MyD88 conf 39.0 | BLA inhibitor ct 67.8 | TLR9-MyD88 conf 30.1 | BLA nonselective inactive | TLR9 CHO cytotox inactive
Cc1ccnc2nc(C(=O)Nc3ccc(S(=O)(=O)N4CCCC4)cc3)nn12	none (no result: TLR4 MyD88 comp)
CCCn1c(=O)[nH]c(=O)c2c1nc(-c1ccc(OC(F)F)c(OC)c1)n2CCOC	none
COc1ccccc1N1CCN(C(=O)COc2cc(C)cc(C)c2)CC1	TLR4 MyD88 comp 26.2 | TLR4-MyD88 conf inactive | BLA inhibitor ct inactive
COc1cccc(C(=O)/C=C/Nc2cc(C)ccc2O)c1	TLR4 MyD88 comp 26.6 | TLR4-MyD88 conf inactive | BLA inhibitor ct inactive
COc1ccc(-c2c3c(nc4sc(C(=O)Nc5ccccc5)c(N)c24)CCC3)cc1	TLR4 MyD88 comp 25.3 | TLR4-MyD88 conf 36.0 | BLA inhibitor ct 57.7
COc1ccc(S(=O)(=O)N2CCCC(C(=O)NCc3ccccn3)C2)cc1Cl (stereo not drawn)	TLR4 MyD88 comp 26.2 | TLR4-MyD88 conf inactive | BLA inhibitor ct inactive
O=C(NC(Cc1ccccc1)C(=O)Oc1ccc2c(C(F)(F)F)cc(=O)oc2c1)OCc1ccccc1 (stereo not drawn)	TLR9-MyD88 inh 58.6, TLR4 MyD88 comp 39.3, NOD2 RIPK2 PPI 70.8 (no result: NTR1 ag) | TLR4-MyD88 conf 32.3 | BLA inhibitor ct 67.2 | TLR9-MyD88 conf 33.9 | BLA nonselective inactive | TLR9 CHO cytotox inactive
Cc1cc(=O)[nH]c2nnc(-c3ccc(Br)cc3)n12	none (no result: TLR4 MyD88 comp)
CC1=NOC(=O)/C1=C\c1ccc(-c2ccc(Cl)cc2Cl)o1	TLR4 MyD88 comp 27.9, NTR1 ag 80.0 | TLR4-MyD88 conf inactive | BLA inhibitor ct inactive | NTR1 ag confirm inactive
Brc1cc(Br)c2nc(-c3ccc(N4CCOCC4)cc3)ccc2c1	TLR9-MyD88 inh 39.5, TLR4 MyD88 comp 29.0, NOD2 RIPK2 PPI 26.7 (no result: NTR1 ag) | TLR4-MyD88 conf inactive | BLA inhibitor ct 29.8 | TLR9-MyD88 conf 43.2 | BLA nonselective inactive | TLR9 CHO cytotox inactive
CCOc1ccc(S(=O)(=O)c2c[nH]c3ccccc3c2=O)cc1	none (no result: TLR4 MyD88 comp)
